# Tested on: HL-60
# Experiment: Antiproliferative activity against human HL60 cells after 72 hrs
# Format: functional
# Details: HL-60, 72 h
# In short: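 HL-60 cells grown in RPMI-1640 with 10% heat-inactivated FBS, penicillin, streptomycin and L-glutamine. Cells seeded at 1 × 10⁵ cells/mL and exposed to a range of compound concentrations for 72 h. Total cells (trypan blue positive and negative) counted by haemocytometer. Treated/untreated cell-number ratio used to calculate GI50.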
row,SMILES,GI50 [µM]
1,C=C(CC)C(=O)c1ccc(OC(C)C(=O)O)cc1Cl (stereo not drawn),> 60
2,C=C(CC)C(=O)c1ccc(OCC(=O)O)cc1Cl,> 60
3,C=C(CC)C(=O)c1ccc(OC(C)C(=O)O)cc1Br (stereo not drawn),> 60
4,C=C(C)C(=O)c1ccc(OC(C)C(=O)O)cc1C (stereo not drawn),> 60
5,C=C(C)C(=O)c1ccc(OCC(=O)O)cc1Cl,> 60
6,C=C(CC)C(=O)c1ccc(OCC(=O)O)cc1C,> 60
7,C=C(C)C(=O)c1ccc(OCC(=O)O)cc1C,> 60
8,C=C(C)C(=O)c1ccc(OC(C)C(=O)O)cc1Br (stereo not drawn),> 60
9,C=C(CC)C(=O)c1ccc(OCC(=O)O)cc1Br,> 60
10,C=C(C)C(=O)c1ccc(OC(C)C(=O)O)cc1Cl (stereo not drawn),> 60

# Other lines, results leading:
row,GI50 [µM],SMILES
1,19.3,C=C(CCC)C(=O)c1ccc(OCC(=O)O)c(C)c1C
2,> 60,C=C(CC)C(=O)c1ccc(OC(C)C(=O)O)cc1C (stereo not drawn)
3,4.6,C=C(CC)C(=O)c1ccc(OC(C)C(=O)OC)c(C)c1C (stereo not drawn)
4,44.2,C=C(CC)C(=O)c1ccc(OCC(=O)O)c(Cl)c1Cl [ETHACRYNIC ACID]
5,5.2,C=C(CCCC)C(=O)c1ccc(OC(C)C(=O)OC)c(C)c1C (stereo not drawn)
6,12.1,C=C(CCCC)C(=O)c1ccc(OC(C)C(=O)O)c(C)c1C (stereo not drawn)
7,3.9,C=C(CC)C(=O)c1ccc(OCC(=O)OC)c(Cl)c1Cl
8,8.6,C=C(CCC)C(=O)c1ccc(OCC(=O)OC)c(C)c1C
9,11.2,C=C(CCC)C(=O)c1ccc(OC(C)C(=O)O)c(C)c1C (stereo not drawn)
10,6,C=C(C)C(=O)c1ccc(OC(C)C(=O)OC)c(C)c1C (stereo not drawn)
11,5.6,C=C(CCC)C(=O)c1ccc(OC(C)C(=O)OC)c(C)c1C (stereo not drawn)
12,14.4,C=C(CCCC)C(=O)c1ccc(OCC(=O)O)c(C)c1C
13,8.6,C=C(CCCC)C(=O)c1ccc(OCC(=O)OC)c(C)c1C

# Source: ChEMBL document CHEMBL1147172, “The synthesis of alpha,beta-unsaturated carbonyl derivatives with the ability to inhibit both glutathione S-transferase P1-1 activity and the proliferation of leukemia cells” (2007)
